ChEMBL document CHEMBL1671794, “Synthesis and SAR studies on azetidine-containing dipeptides as HCMV inhibitors” (Bioorg Med Chem, 2011)
The source made the active and inactive calls. The calls are words filed in the database; no cut-off is given here.

System: Vaccinia virus
Assay: Antiviral activity against Vaccinia virus infected in HELF assessed as virus-induced cytopathogenicity at 20 to 100 uM after 4 days by microscopy
Format: functional, organism-based
Settings: Orthopoxvirus vaccinia
In short: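 Near-confluent MDCK (influenza) or confluent HEL monolayers were inoculated with 100 CCID50 of virus. After 1-h adsorption, residual virus was removed, and cells were incubated with fivefold serial dilutions of compound. Cytopathicity was scored microscopically once untreated infected controls reached complete CPE. Minimal cytotoxic concentration was read as microscopically visible alteration of cell morphology.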

For C[C@H](NC(=O)[C@]1(Cc2ccccc2)CCN1C(=O)OCC1c2ccccc2-c2ccccc21)C(N)=O, the Activity was “inactive”.
